{"data": "Assay results gathered from unrelated publications", "effect on": "cell growth or viability", "note": "Compare with care: the assays were run in different laboratories. pEC50, pIC50: −log10 of the molar value."}
{"Structure (SMILES)": "COc1cc(-c2ccc(-c3ccc(C(=N)N)nc3)s2)cc(OC)c1OC", "cell line": "OVCAR-4", "test": "SRB", "measurement": "GI50", "result": "2690 nM"}
{"Structure (SMILES)": "CCOc1ccc(/C=C2\\SC(=S)N(CC(=O)Nc3ccccc3)C2=O)cc1", "cell line": "A549", "test": "MTT", "setting": "10 µM", "measurement": "inhibition", "result": "48.2%"}
{"Structure (SMILES)": "Cn1nnc2c(C(N)=O)ncn2c1=O", "cell line": "AZ-521", "measurement": "pEC50", "result": 3.76}
{"Structure (SMILES)": "COc1cccc(NC(=O)CN2C(=O)/C(=C/c3cccs3)SC2=S)c1", "cell line": "A549", "test": "MTT", "setting": "10 µM", "measurement": "inhibition", "result": "12.4%"}
{"Structure (SMILES)": "COc1cccc(Oc2ccccc2NC(=O)CNC(=O)c2cccc3ccccc23)c1", "cell line": "OVCAR-4", "test": "SRB", "setting": "48 h", "measurement": "GI50", "result": "776 nM"}
{"Structure (SMILES)": "COc1ccc(-c2ccc(-c3ccc(C(=N)N)nc3)s2)cc1Cl", "cell line": "OVCAR-4", "test": "SRB", "measurement": "GI50", "result": "1740 nM"}
{"Structure (SMILES)": "CC(C)C[C@H](NC(=O)[C@H](Cc1ccccc1)NC(=O)c1cnccn1)B(O)O", "cell line": "HCC38", "test": "ATP luminescence", "measurement": "pIC50", "result": 8.00}
{"Structure (SMILES)": "NC(=O)c1cc(Cl)ccc1NC(=O)COc1ccccc1", "cell line": "OVCAR-4", "measurement": "GI50", "result": "> 100000 nM"}
{"Structure (SMILES)": "O=C(CN1C(=O)/C(=C/c2ccccc2)SC1=S)Nc1ccccc1", "cell line": "A549", "test": "MTT", "setting": "10 µM", "measurement": "inhibition", "result": "43.3%"}
{"Structure (SMILES)": "O=C1Nc2ccccc2C1=NNc1nnc2n1N=C(c1ccccc1)CS2", "cell line": "OVCAR-4", "test": "SRB", "setting": "10 µM", "measurement": "inhibition", "result": "41%"}
